Test results published in ChEMBL document CHEMBL5724801, “EUbOPEN Chemogenomics Library - Multiplex” (2024).
Where “and” joins values, the source holds several entries; their conditions need not be identical. Equal values may be shown once.

Columns and labels:
[1] = test system: U2OS; test: Multiplex assay against U2OS; assay type: toxicity, cell-based; conditions: human
Outline: (§1)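 Live cells carried four stains from seeding: Hoechst33342, BioTracker Green Microtubule Cytoskeleton Dye, MitoTracker Red and Annexin V Alexa Fluor 680. They were imaged on a CQ1 microscope at 37°C and 5% CO2 after compound addition. Using CellPathfinder machine-learning gating, cells were split into Hoechst high-intensity objects or normal cells, normal cells into healthy, pyknosed or fragmented nuclei, and pyknosed cells into mitotic or apoptotic; tubulin, mitochondrial-mass and membrane-permeability phenotypes are per cents of healthy-nucleus cells.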

[2] = test system: HEK-293T; test: Multiplex assay against HEK293T; assay type: toxicity, cell-based; conditions: human; outline: as §1
[3] = 24 h, 10 µM, compound concentration 10 uM
[4] = 48 h, 1 µM, compound concentration 1 uM
[5] = 48 h, 10 µM, compound concentration 10 uM
[6] = 12 h, 1 µM, compound concentration 1 uM
[7] = 12 h, 10 µM, compound concentration 10 uM
[8] = 24 h, 1 µM, compound concentration 1 uM

CN1CCN(c2cc(-c3ccccc3)nc(N)n2)CC1
Population Apoptotic (%) [1, 3]: 100% and 81% | Population Fragmented Nuclei (%) [1, 3]: 23% and 12% | Population Healthy Nuclei (%) [1, 3]: 69% and 80% | Population Hoechst High Intensity Objects (%) [1, 3]: 1% and 2% | Population Membrane Permeable-Phenotype (%) [1, 3]: 9% and 4% | Population Mitochondria Different-Phenotype (%) [1, 3]: 3% and 4% | Population Mitotic Cells (%) [1, 3]: 0% and 18% | Population Normal (%) [1, 3]: 98% and 97% | Population Pyknosed Nuclei (%) [1, 3]: 6% | Population Tubulin-Different-Phenotype (%) [1, 3]: 7% and 2% | Total Cell Count [1, 3]: 287 and 166 | Population Apoptotic (%) [1, 4]: 83% and 69% | Population Fragmented Nuclei (%) [1, 4]: 21% and 19% | Population Healthy Nuclei (%) [1, 4]: 69% and 75% | Population Hoechst High Intensity Objects (%) [1, 4]: 2% and 3% | Population Membrane Permeable-Phenotype (%) [1, 4]: 5% | Population Mitochondria Different-Phenotype (%) [1, 4]: 1% and 2% | Population Mitotic Cells (%) [1, 4]: 16% and 30% | Population Normal (%) [1, 4]: 97% and 96% | Population Pyknosed Nuclei (%) [1, 4]: 9% and 5% | Population Tubulin-Different-Phenotype (%) [1, 4]: 2% and 7% | Total Cell Count [1, 4]: 409 and 267 | Population Apoptotic (%) [1, 5]: 100% and 88% | Population Fragmented Nuclei (%) [1, 5]: 19% and 11% | Population Healthy Nuclei (%) [1, 5]: 71% and 78% | Population Hoechst High Intensity Objects (%) [1, 5]: 1% | Population Membrane Permeable-Phenotype (%) [1, 5]: 5% and 2% | Population Mitochondria Different-Phenotype (%) [1, 5]: 3% | Population Mitotic Cells (%) [1, 5]: 0% and 12% | Population Normal (%) [1, 5]: 98% | Population Pyknosed Nuclei (%) [1, 5]: 8% and 10% | Population Tubulin-Different-Phenotype (%) [1, 5]: 6% and 1% | Total Cell Count [1, 5]: 420 and 254 | Population Apoptotic (%) [2, 6]: 40% and 34% | Population Fragmented Nuclei (%) [2, 6]: 8% and 5% | Population Healthy Nuclei (%) [2, 6]: 79% and 84% | Population Hoechst High Intensity Objects (%) [2, 6]: 6% | Population Membrane Permeable-Phenotype (%) [2, 6]: 0% | Population Mitochondria Different-Phenotype (%) [2, 6]: 35% and 48% | Population Mitotic Cells (%) [2, 6]: 60% and 65% | Population Normal (%) [2, 6]: 93% | Population Pyknosed Nuclei (%) [2, 6]: 11% and 10% | Population Tubulin-Different-Phenotype (%) [2, 6]: 21% and 16% | Total Cell Count [2, 6]: 383 and 354 | Population Apoptotic (%) [2, 7]: 23% and 36% | Population Fragmented Nuclei (%) [2, 7]: 7% and 6% | Population Healthy Nuclei (%) [2, 7]: 82% and 81% | Population Hoechst High Intensity Objects (%) [2, 7]: 7% and 10% | Population Membrane Permeable-Phenotype (%) [2, 7]: 0% | Population Mitochondria Different-Phenotype (%) [2, 7]: 46% and 63% | Population Mitotic Cells (%) [2, 7]: 76% and 63% | Population Normal (%) [2, 7]: 92% and 89% | Population Pyknosed Nuclei (%) [2, 7]: 9% and 12% | Population Tubulin-Different-Phenotype (%) [2, 7]: 30% and 20% | Total Cell Count [2, 7]: 416 and 296 | Population Apoptotic (%) [2, 8]: 20% and 36% | Population Fragmented Nuclei (%) [2, 8]: 9% | Population Healthy Nuclei (%) [2, 8]: 79% and 82% | Population Hoechst High Intensity Objects (%) [2, 8]: 4% | Population Membrane Permeable-Phenotype (%) [2, 8]: 1% | Population Mitochondria Different-Phenotype (%) [2, 8]: 16% and 24% | Population Mitotic Cells (%) [2, 8]: 79% and 63% | Population Normal (%) [2, 8]: 95% | Population Pyknosed Nuclei (%) [2, 8]: 11% and 8% | Population Tubulin-Different-Phenotype (%) [2, 8]: 12% and 8% | Total Cell Count [2, 8]: 488 and 480 | Population Apoptotic (%) [2, 3]: 44% and 34% | Population Fragmented Nuclei (%) [2, 3]: 13% and 9% | Population Healthy Nuclei (%) [2, 3]: 75% and 79% | Population Hoechst High Intensity Objects (%) [2, 3]: 6% and 9% | Population Membrane Permeable-Phenotype (%) [2, 3]: 0% | Population Mitochondria Different-Phenotype (%) [2, 3]: 32% and 50% | Population Mitotic Cells (%) [2, 3]: 55% and 65% | Population Normal (%) [2, 3]: 93% and 90% | Population Pyknosed Nuclei (%) [2, 3]: 11% | Population Tubulin-Different-Phenotype (%) [2, 3]: 19% and 17% | Total Cell Count [2, 3]: 577 and 378 | Population Apoptotic (%) [2, 4]: 23% and 14% | Population Fragmented Nuclei (%) [2, 4]: 13% | Population Healthy Nuclei (%) [2, 4]: 78% and 80% | Population Hoechst High Intensity Objects (%) [2, 4]: 1% and 2% | Population Membrane Permeable-Phenotype (%) [2, 4]: 1% and 0% | Population Mitochondria Different-Phenotype (%) [2, 4]: 12% and 14% | Population Mitotic Cells (%) [2, 4]: 76% and 85% | Population Normal (%) [2, 4]: 98% and 97% | Population Pyknosed Nuclei (%) [2, 4]: 7% and 6% | Population Tubulin-Different-Phenotype (%) [2, 4]: 12% and 9% | Total Cell Count [2, 4]: 745 and 804 | Population Apoptotic (%) [2, 5]: 16% and 27% | Population Fragmented Nuclei (%) [2, 5]: 17% and 13% | Population Healthy Nuclei (%) [2, 5]: 75% and 81% | Population Hoechst High Intensity Objects (%) [2, 5]: 3% | Population Membrane Permeable-Phenotype (%) [2, 5]: 0% and 1% | Population Mitochondria Different-Phenotype (%) [2, 5]: 25% and 24% | Population Mitotic Cells (%) [2, 5]: 83% and 72% | Population Normal (%) [2, 5]: 96% | Population Pyknosed Nuclei (%) [2, 5]: 6% and 4% | Population Tubulin-Different-Phenotype (%) [2, 5]: 14% and 11% | Total Cell Count [2, 5]: 861 and 645
